The source of these data is ChEMBL document CHEMBL4428123, “Synthesis of phenylpiperazine derivatives of 1,4-benzodioxan as selective COX-2 inhibitors and anti-inflammatory agents” (Bioorg Med Chem, 2016).

The subject of data set [1] is Rattus norvegicus. As to the kind of experiment: Anti-inflammatory activity in rat assessed as inhibition of carrageenan-induced paw edema at 10 mg/kg, po administered 30 mins before carrageenan challenge measured after 5 hrs relative to control. It counts as functional. In outline:
(§1)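 Male rats were dosed orally with agents suspended in 0.5% Na CMC, 30 min before 0.1 mL of 1% (w/v) carrageenan was injected into the right hind paw. Thickness of both paws was measured 1, 3 and 5 h after injection. Activity was calculated as percent decrease in edema thickness relative to the carrageenan-induced edema. Data given as mean ± SD with non-parametric comparison, P < 0.05.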
(The carrageenan paw model is a standard test of acute inflammation.)

Data set [2] concerns Rattus norvegicus. The experiment in a line: Anti-inflammatory activity in rat assessed as inhibition of carrageenan-induced paw edema at 10 mg/kg, po administered 30 mins before carrageenan challenge measured after 3 hrs relative to control. The data set is classed as functional. In short, it runs like this: as §1
The test system of data set [3] is Rattus norvegicus. The experiment in a line: Anti-inflammatory activity in rat assessed as inhibition of carrageenan-induced paw edema at 10 mg/kg, po administered 30 mins before carrageenan challenge measured after 1 hr relative to control. It counts as functional. In outline:
as §1

Data set [4] concerns Rattus norvegicus. The experiment in a line: Analgesic activity in rat assessed as pain threshold time at 10 mg/kg, po measured at 1.5 hrs post dose by hot plate method (reference value: 19.1 to 21.2 sec). It counts as functional. On the technique in general: Hot-plate and tail-flick tests time the reaction to a heat stimulus.
In data set [5] the test system is Rattus norvegicus. The experiment in a line: Analgesic activity in rat assessed as pain threshold time at 10 mg/kg, po measured at 0.5 hr post dose by hot plate method (reference value: 19.1 to 21.2 sec). It counts as functional.
Data set [6] relates to Rattus norvegicus. As to the kind of experiment: Analgesic activity in rat assessed as pain threshold time at 10 mg/kg, po measured at 1 hr post dose by hot plate method (reference value: 19.1 to 21.2 sec). The data set is classed as functional.
Data set [7] deals with Rattus norvegicus. As to the kind of experiment: Anti-inflammatory activity in rat assessed as inhibition of carrageenan-induced paw edema at 5 mg/kg, po administered 30 mins before carrageenan challenge measured after 1 hr relative to control. The data set is classed as functional. In short, it runs like this:
as §1

The target in data set [8] is T1, Prostaglandin G/H synthase 1 (Ovis aries, UniProt P05979).
T1 sequence (P05979 whole entry): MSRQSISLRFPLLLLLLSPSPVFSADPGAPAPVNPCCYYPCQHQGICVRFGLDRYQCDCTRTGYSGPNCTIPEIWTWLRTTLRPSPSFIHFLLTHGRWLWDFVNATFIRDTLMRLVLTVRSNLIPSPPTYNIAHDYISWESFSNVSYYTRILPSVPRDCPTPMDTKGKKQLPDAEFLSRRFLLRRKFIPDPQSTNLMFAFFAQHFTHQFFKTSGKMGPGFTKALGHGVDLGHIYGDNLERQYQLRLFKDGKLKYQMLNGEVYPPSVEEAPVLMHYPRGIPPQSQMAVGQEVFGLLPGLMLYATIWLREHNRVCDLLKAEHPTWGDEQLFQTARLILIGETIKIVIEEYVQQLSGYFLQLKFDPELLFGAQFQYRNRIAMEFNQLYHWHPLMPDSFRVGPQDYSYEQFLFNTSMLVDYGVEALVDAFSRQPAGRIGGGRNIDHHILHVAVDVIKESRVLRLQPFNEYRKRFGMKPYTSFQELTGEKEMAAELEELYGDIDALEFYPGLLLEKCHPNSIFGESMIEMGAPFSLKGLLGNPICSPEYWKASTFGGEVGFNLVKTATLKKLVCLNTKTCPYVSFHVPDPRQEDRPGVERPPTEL
As to the kind of experiment: Inhibition of ovine COX1 by enzyme immunoassay.

Data set [9] deals with Rattus norvegicus. The experiment in a line: Anti-inflammatory activity in rat assessed as inhibition of carrageenan-induced paw edema at 20 mg/kg, po administered 30 mins before carrageenan challenge measured after 1 hr relative to control. The data set is classed as functional. In outline: as §1
For data set [10], the system named is Rattus norvegicus. The experiment in a line: Anti-inflammatory activity in rat assessed as inhibition of carrageenan-induced paw edema at 5 mg/kg, po administered 30 mins before carrageenan challenge measured after 5 hrs relative to control. The data set is classed as functional. In short, it runs like this: as §1
Data set [11] relates to Rattus norvegicus. As to the kind of experiment: Anti-inflammatory activity in rat assessed as inhibition of carrageenan-induced paw edema at 20 mg/kg, po administered 30 mins before carrageenan challenge measured after 5 hrs relative to control. It counts as functional. In outline:
as §1

Data set [12] is described as follows: Ulcerogenecity in rat carrageenan-induced inflammation model assessed as stomach mucosal damage by measuring lesions at 5 to 20 mg/kg, po administered 30 mins before carrageenan challenge measured after 1 to 5 hrs by macroscopic analysis. It counts as ADME, organism-based. To be noted: in vivo.
Data set [13] relates to Rattus norvegicus. As to the kind of experiment: Anti-inflammatory activity in rat assessed as inhibition of carrageenan-induced paw edema at 5 mg/kg, po administered 30 mins before carrageenan challenge measured after 3 hrs relative to control. It counts as functional. In outline:
as §1

Data set [14] relates to Rattus norvegicus. As to the kind of experiment: Anti-inflammatory activity in po dosed rat assessed as inhibition of carrageenan-induced paw edema administered 30 mins before carrageenan challenge measured after 1 to 5 hrs. It counts as functional, organism-based. In outline: as §1
The test system of data set [15] is Rattus norvegicus. The experiment in a line: Anti-inflammatory activity in rat assessed as inhibition of carrageenan-induced paw edema at 20 mg/kg, po administered 30 mins before carrageenan challenge measured after 3 hrs relative to control. It counts as functional. In short, it runs like this: as §1

Consider `O=C(O)Cc1ccccc1Nc1c(Cl)cccc1Cl` [DICLOFENAC], for which the inhibition in vivo at 10 mg/kg in the data set on Rattus norvegicus [1] is 50 to 52%; in the data set on Rattus norvegicus [2] it was 79 to 80%; in the data set with Rattus norvegicus [3], 41 to 42%. The Time in the data set with Rattus norvegicus [4] came to 22.3 s; in the data set on Rattus norvegicus [5], 24.1 s; with Rattus norvegicus [6], 23.5 s.

For the molecule `COc1cccc(N2CCN(Cc3ccc4c(c3)OCCO4)CC2)c1`, the inhibition in vivo at 10 mg/kg in the data set on Rattus norvegicus [1] amounted to 40%; in the data set on Rattus norvegicus [2], 62%; in the data set on Rattus norvegicus [3], 45%.

With `COc1ccc(N2CCN(Cc3ccc4c(c3)OCCO4)CC2)cc1`, the inhibition in vivo at 10 mg/kg in the data set with Rattus norvegicus [1] worked out at 63%; with Rattus norvegicus [2], 88%; in the data set on Rattus norvegicus [3] it was 71%. Also, the Time is 22.3 s with Rattus norvegicus [4], 24.6 s in the data set with Rattus norvegicus [5] and 23.3 s with Rattus norvegicus [6].

With `c1ccc(N2CCN(Cc3ccc4c(c3)OCCO4)CC2)cc1`, the inhibition in vivo at 10 mg/kg was 25% with Rattus norvegicus [1], 35% in the data set with Rattus norvegicus [2] and 28% in the data set on Rattus norvegicus [3].

As for `c1ccc(C(c2ccccc2)N2CCN(Cc3ccc4c(c3)OCCO4)CC2)cc1`, the results for the inhibition in vivo at 10 mg/kg in the data set with Rattus norvegicus [1], in the data set with Rattus norvegicus [2] and in the data set with Rattus norvegicus [3] were 19%, 27% and 15%, respectively.

Take `c1ccc(N2CCN(Cc3ccc4c(c3)OCCO4)CC2)nc1`: the values for the inhibition in vivo at 10 mg/kg in the data set on Rattus norvegicus [1], in the data set on Rattus norvegicus [2] and in the data set with Rattus norvegicus [3] were 35%, 55% and 40%, respectively.

Turning to `Cc1ccc(N2CCN(Cc3ccc4c(c3)OCCO4)CC2)c(C)c1`, the figures for the inhibition in vivo at 10 mg/kg in the data set with Rattus norvegicus [1], with Rattus norvegicus [2] and in the data set on Rattus norvegicus [3] were 11%, 28% and 16%, respectively.

In the case of `Fc1ccc(N2CCN(Cc3ccc4c(c3)OCCO4)CC2)cc1`, the inhibition in vivo at 10 mg/kg in the data set with Rattus norvegicus [1] worked out at 57%; in the data set with Rattus norvegicus [2], 82%; in the data set on Rattus norvegicus [3] it was 62%. For the same molecule, the Time in the data set with Rattus norvegicus [4] came to 19.9 s; in the data set on Rattus norvegicus [5], 21.5 s; in the data set on Rattus norvegicus [6] it was 20.7 s.

For the molecule `Clc1cccc(N2CCN(Cc3ccc4c(c3)OCCO4)CC2)c1Cl`, the inhibition in vivo at 10 mg/kg came to 13% with Rattus norvegicus [1], 28% in the data set with Rattus norvegicus [2] and 18% in the data set on Rattus norvegicus [3].

For `FC(F)(F)c1cccc(N2CCN(Cc3ccc4c(c3)OCCO4)CC2)c1`, the inhibition in vivo at 5 mg/kg in the data set on Rattus norvegicus [7] was 56%; with Rattus norvegicus [10], 50%; in the data set with Rattus norvegicus [13], 73%. This molecule gave an IC50 in data set [8] of 8.35 µM. Further, the inhibition in vivo at 10 mg/kg in the data set on Rattus norvegicus [1] is 68%; with Rattus norvegicus [2], 91 to 92%; with Rattus norvegicus [3] it was 76 to 78%. In addition, the inhibition in vivo at 20 mg/kg amounted to 78% in the data set on Rattus norvegicus [9], 75% with Rattus norvegicus [11] and 95% in the data set with Rattus norvegicus [15]. Besides, the Time came out at 23.1 s in the data set on Rattus norvegicus [4], 26.4 s in the data set on Rattus norvegicus [5] and 24.7 s with Rattus norvegicus [6]. Besides, the Activity entry in data set [12] is on record as “Non-Toxic”. Besides, the inhibition entry in the data set with Rattus norvegicus [14] is “Dose-dependent effect”.

As to `O=[N+]([O-])c1ccc(N2CCN(Cc3ccc4c(c3)OCCO4)CC2)cc1`, the inhibition in vivo at 10 mg/kg in the data set on Rattus norvegicus [1] is 65%; with Rattus norvegicus [2], 79%; with Rattus norvegicus [3], 68%. Moreover, the Time with Rattus norvegicus [4] was 21.2 s; in the data set with Rattus norvegicus [5] it was 23.4 s; in the data set on Rattus norvegicus [6] it was 22.6 s.

On to `Clc1cccc(N2CCN(Cc3ccc4c(c3)OCCO4)CC2)c1`, for which the results for the inhibition in vivo at 10 mg/kg with Rattus norvegicus [1], in the data set on Rattus norvegicus [2] and in the data set with Rattus norvegicus [3] were 24%, 37% and 31%, respectively.

In general, inhibition in vivo refers to the change of the read-out against control, counted positive when it falls. In general, IC50 refers to the concentration at which inhibition is half-maximal. Read a high IC50 as lower potency.
